ChEMBL document CHEMBL4130344, “Substituted arylsulphonamides as inhibitors of perforin-mediated lysis” (Eur J Med Chem, 2017)

test: Metabolic stability in human liver microsomes assessed as parent compound remaining at 3 uM after 30 mins by LC-MS/MS method; type: ADME, microsome; details: read-out: Stability
Method in brief: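 Compounds were tested as sodium salts. The read-out was the percentage of parent compound remaining after 30 min exposure to human microsomes.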

| Compound | remaining at 0.5 h, 3 µM [%] |
| --- | --- |
| CN1Cc2cc(-c3ccc(-c4cncc(NS(=O)(=O)c5ccc([N+](=O)[O-])cc5)c4)s3)ccc2C1=O | 39 |
| CN1Cc2cc(-c3ccc(-c4cncc(NS(=O)(=O)c5c(F)cc(F)cc5F)c4)s3)ccc2C1=O | 63 |
| CN1Cc2cc(-c3ccc(-c4cncc(NS(=O)(=O)c5cccc(C(F)(F)F)c5)c4)s3)ccc2C1=O | 57 |
| CN1Cc2cc(-c3ccc(-c4cncc(NS(=O)(=O)c5ccccc5C(F)(F)F)c4)s3)ccc2C1=O | 14 |
| CN1Cc2cc(-c3ccc(-c4cncc(NS(=O)(=O)c5ccc(C#N)cc5)c4)s3)ccc2C1=O | 52 |
